Source: PMC2292750 (PLoS Medicine, 2008)

Key:
mouse PDAC cells = format: cell-based; details: flow cytometry
In short: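 Early-passage PDAC cells came from Kras/p53L/L mouse tumors; normal primary ductal cells came from wild-type mice. Phage (~1 × 10^12 PFU) were labeled with 0.25 mg/ml FITC for 1 h and PEG-purified. Cells were incubated with 1 μM (FITC) phage for 1 h at 37 °C, washed three times with DPBS and trypsinized. Mean fluorescence was read by flow cytometry at 10,000 cells/sample.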

[1] = test system: normal human ductal cells; format: cell-based; details: FITC-labeled phage 1 μM, 1 h at 37 °C, FACS
In short: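 Normal human ductal cells were incubated with 1 μM (FITC) FITC-labeled test phage or an unrelated control phage clone (SNLHPSD) for 1 h at 37 °C. Cells were washed three times with DPBS, trypsinized and centrifuged, then read by flow cytometry at 10,000 cells/sample. Mean fluorescence served as relative uptake.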

plectin-1 = plectin-1 (Mus musculus, UniProt Q9QXS1); assay: Competition experiment with anti-plectin-1 antibody; format: binding; details: coincubation of anti-plectin-1 antibody and FITC-labeled phage with mouse PDAC cells, 1 h at 37 °C, versus vehicle
[2] = test system: mouse PanINs and PDAC lesions, frozen sections; assay: Binding of FITC-labeled phage to frozen mouse pancreas sections; details: 1 μM FITC-labeled phage, 1 h at 37 °C, fluorescence microscopy, n = 3
In short: (§1)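 Frozen tissues (n = 3) were embedded in OCT, cut at 5 μm and arrayed on slides. Sections were incubated for 1 h at 37 °C with 1 μM FITC-labeled test phage or FITC-labeled control phage (no insert). They were then washed three times with PBS, fixed in 2% paraformaldehyde and imaged by fluorescence microscopy (40× objective).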

human PDAC = assay: Binding of FITC-labeled phage to frozen human PDAC sections; details: 1 μM FITC-labeled phage, 1 h at 37 °C, fluorescence microscopy
In short: as §1

Chain of plectin-1 (Q9QXS1 whole entry): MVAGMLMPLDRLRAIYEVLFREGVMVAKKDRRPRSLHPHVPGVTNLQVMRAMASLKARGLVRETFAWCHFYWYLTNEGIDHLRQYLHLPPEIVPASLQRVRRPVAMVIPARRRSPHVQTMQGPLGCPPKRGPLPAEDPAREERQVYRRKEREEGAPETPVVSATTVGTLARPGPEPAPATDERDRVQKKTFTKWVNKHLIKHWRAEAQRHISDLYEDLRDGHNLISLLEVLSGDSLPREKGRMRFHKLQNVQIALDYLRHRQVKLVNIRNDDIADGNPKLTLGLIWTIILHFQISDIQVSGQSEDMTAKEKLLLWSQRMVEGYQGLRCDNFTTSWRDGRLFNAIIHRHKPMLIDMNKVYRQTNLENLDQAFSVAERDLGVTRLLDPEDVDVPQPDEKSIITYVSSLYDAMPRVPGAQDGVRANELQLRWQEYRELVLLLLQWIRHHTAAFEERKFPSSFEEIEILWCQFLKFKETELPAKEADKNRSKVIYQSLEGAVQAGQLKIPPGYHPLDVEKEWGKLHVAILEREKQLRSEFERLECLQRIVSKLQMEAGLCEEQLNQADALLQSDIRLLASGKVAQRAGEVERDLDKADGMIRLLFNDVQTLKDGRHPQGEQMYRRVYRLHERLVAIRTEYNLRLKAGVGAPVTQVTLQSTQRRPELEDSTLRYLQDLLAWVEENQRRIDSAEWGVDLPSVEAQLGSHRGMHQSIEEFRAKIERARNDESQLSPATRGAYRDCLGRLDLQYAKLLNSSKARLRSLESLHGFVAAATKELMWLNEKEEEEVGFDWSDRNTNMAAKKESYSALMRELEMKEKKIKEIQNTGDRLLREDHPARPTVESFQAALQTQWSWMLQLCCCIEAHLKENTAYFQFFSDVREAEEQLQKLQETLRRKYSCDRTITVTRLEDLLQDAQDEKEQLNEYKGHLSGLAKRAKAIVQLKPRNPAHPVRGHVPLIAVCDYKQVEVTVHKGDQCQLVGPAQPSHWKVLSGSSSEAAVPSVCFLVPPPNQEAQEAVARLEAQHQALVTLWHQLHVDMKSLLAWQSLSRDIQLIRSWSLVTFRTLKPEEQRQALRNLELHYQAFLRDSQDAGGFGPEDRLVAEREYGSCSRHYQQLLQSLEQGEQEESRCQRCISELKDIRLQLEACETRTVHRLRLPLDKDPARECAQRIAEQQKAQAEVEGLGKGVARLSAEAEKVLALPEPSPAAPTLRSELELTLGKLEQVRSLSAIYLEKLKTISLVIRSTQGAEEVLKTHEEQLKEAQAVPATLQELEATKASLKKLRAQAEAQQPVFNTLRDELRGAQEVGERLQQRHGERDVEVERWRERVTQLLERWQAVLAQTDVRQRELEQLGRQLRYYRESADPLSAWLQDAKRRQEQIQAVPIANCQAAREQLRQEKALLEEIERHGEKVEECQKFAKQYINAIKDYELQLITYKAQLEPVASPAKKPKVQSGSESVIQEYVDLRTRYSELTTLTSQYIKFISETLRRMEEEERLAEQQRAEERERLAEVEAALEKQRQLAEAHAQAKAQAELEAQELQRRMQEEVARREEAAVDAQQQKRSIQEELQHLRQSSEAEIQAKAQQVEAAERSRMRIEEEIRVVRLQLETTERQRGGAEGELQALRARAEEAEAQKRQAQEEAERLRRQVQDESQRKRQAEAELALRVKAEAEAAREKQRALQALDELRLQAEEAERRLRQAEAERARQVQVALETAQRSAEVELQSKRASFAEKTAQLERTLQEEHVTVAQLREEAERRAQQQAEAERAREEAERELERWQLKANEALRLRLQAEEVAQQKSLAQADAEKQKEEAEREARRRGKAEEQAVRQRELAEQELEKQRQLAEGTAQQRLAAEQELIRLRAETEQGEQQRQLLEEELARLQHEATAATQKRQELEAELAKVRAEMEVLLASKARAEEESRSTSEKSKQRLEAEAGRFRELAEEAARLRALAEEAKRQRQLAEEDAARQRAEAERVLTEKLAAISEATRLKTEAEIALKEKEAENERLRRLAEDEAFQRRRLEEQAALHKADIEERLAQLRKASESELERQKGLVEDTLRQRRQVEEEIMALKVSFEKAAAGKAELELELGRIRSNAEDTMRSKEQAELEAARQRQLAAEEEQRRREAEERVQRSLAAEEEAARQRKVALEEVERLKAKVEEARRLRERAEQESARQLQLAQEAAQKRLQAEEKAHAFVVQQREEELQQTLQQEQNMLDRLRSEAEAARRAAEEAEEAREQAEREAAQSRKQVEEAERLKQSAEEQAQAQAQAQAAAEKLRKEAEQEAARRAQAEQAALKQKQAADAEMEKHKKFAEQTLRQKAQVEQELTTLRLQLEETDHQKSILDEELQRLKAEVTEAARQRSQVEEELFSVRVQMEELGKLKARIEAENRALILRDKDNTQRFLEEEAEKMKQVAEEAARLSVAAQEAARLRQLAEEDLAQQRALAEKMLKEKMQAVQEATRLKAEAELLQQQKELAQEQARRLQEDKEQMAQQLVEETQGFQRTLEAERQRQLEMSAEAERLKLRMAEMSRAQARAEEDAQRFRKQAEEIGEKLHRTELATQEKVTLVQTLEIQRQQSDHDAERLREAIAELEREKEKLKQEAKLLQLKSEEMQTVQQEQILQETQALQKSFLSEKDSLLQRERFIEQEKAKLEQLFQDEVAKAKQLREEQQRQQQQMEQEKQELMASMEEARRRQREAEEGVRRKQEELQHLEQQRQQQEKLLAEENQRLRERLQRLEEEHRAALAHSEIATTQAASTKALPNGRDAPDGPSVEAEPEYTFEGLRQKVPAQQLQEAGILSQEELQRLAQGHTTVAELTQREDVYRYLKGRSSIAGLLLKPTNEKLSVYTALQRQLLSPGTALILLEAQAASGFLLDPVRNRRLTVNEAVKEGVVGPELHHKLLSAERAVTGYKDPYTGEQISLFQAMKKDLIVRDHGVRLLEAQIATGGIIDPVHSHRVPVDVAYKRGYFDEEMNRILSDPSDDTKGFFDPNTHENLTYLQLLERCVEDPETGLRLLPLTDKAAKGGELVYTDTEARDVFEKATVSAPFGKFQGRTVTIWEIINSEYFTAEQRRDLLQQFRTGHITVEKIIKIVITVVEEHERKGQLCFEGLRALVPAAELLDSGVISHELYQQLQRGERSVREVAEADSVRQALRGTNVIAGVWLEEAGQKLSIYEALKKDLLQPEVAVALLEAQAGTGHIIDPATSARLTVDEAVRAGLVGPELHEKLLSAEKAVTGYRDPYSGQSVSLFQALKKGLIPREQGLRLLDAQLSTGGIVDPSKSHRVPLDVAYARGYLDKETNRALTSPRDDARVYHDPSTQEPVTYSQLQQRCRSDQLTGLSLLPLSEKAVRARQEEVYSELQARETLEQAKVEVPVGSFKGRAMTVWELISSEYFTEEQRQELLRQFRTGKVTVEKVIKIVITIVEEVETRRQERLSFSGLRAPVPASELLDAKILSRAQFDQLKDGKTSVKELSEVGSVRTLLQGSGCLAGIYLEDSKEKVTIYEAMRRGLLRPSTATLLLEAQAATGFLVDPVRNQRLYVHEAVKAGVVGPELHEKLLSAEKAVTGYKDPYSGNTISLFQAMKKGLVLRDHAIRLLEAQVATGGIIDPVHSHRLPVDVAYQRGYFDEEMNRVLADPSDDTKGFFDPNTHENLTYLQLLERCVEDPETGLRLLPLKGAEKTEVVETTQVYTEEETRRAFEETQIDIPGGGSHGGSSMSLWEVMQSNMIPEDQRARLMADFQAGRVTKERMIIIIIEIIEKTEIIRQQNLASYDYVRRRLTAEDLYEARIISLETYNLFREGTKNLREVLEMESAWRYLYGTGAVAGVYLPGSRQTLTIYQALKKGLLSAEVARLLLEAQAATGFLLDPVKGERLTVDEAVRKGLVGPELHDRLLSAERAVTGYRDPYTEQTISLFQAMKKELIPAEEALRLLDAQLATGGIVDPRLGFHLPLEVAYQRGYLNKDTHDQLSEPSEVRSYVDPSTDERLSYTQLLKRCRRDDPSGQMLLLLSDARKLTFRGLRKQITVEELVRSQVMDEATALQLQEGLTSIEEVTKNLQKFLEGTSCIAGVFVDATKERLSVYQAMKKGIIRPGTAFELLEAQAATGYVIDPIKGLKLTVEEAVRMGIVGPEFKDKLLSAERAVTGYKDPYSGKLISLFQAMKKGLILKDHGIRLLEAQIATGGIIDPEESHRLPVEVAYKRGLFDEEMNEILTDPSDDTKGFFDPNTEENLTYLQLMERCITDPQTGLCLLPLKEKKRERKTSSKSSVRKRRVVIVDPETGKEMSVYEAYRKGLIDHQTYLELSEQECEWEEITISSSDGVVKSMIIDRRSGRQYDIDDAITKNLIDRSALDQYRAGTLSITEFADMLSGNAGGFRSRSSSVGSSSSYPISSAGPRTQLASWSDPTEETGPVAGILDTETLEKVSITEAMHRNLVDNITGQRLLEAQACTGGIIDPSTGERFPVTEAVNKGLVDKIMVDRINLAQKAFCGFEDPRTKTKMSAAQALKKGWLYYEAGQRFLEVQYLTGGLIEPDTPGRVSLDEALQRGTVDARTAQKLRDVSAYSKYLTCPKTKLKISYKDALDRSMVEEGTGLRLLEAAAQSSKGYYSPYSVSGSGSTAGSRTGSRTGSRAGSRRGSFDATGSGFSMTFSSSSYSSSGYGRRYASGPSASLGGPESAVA

Substance	specificity for mouse PDAC cells over normal ductal cells (mouse PDAC cells; FITC-labeled phage, 1 μM (FITC), 1 h at 37 °C, mean fluorescence)	specificity (ratio of clone 27/unrelated clone mean fluorescence) [1]	abrogation of binding (plectin-1)	binding to PanINs and PDAC lesions on frozen sections [2]	detection of human PDAC on frozen sections (human PDAC)	rank of affinity among fluorescein-labeled phage clones (mouse PDAC cells; mouse PDAC and normal ductal cells, unpublished data)
KTLLPTP [clone 27]	112 fold	0.85	96.9%	prominent binding	able to specifically detect human PDAC	
TMAPSIK [clone 15]						second in affinity
